Screens: PubChem BioAssay, Johns Hopkins Ion Channel Center
Most compounds without a hit are left out; they make up all but 2.3% or so of the library.
TRPC4 potent: positive allosteric modulators of TRPC4, primary screen, cell-based, mouse TRPC4beta, HEK293 mu-opioid, Fluo-4 calcium; hit rate 0.42% among 310,000; DAMGO EC20, Fluo-4 Ca2+ flux; stronger effect = higher value; AID 2227, 2009; Short transient receptor potential channel 4 (Mus musculus), Q9QUQ5; B-score at 10 µM;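 active = B-score of calcium response area above 5 SD of library B-scores, with initial fluorescence ratio within 5 SD of library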;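 also: B-score of integrated fluorescence ratio over time as area under calcium response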
Target sequence (Q9QUQ5 whole entry, looked up): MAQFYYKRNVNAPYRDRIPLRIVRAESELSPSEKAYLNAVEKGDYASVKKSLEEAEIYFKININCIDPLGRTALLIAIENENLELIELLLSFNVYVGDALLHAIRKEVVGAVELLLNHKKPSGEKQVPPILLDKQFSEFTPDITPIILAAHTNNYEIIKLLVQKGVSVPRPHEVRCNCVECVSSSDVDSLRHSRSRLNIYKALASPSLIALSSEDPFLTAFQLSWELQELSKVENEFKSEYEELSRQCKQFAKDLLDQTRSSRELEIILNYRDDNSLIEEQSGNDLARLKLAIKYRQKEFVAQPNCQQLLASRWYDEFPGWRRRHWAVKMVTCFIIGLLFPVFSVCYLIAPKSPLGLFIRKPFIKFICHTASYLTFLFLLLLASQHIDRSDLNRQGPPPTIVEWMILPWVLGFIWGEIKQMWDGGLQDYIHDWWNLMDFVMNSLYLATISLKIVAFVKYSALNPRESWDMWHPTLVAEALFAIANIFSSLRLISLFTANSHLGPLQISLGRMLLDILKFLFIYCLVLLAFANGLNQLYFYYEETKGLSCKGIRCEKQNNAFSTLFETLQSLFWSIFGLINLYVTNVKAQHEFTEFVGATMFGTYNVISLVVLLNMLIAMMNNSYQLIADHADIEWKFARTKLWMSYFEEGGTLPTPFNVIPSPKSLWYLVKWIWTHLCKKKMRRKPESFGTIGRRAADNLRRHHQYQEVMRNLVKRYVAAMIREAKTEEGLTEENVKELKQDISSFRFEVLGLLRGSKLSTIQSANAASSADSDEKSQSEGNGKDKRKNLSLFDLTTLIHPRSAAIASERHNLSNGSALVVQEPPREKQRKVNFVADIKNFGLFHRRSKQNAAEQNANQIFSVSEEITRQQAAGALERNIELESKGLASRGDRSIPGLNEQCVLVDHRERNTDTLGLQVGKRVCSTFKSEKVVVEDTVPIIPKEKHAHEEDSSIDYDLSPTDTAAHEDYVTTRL
TRPC6 inh: mouse TRPC6 channel inhibitors, primary screen, cell-based, HEK293, membrane potential dye | ACh-evoked depolarization; stronger effect = lower value | B-score at 10 µM | hit rate 1.1% among 310,000;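 active = B-score under library mean minus 3 SD, initial fluorescence not abnormally high, positive integrated signal ratio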;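 also: B-score derived from integrated fluorescence ratio over the kinetic read; more negative B-score means stronger inhibition of depolarization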
TRPC4 act: activators of mouse TRPC4 channel, primary screen, Fluo4 calcium, HEK293 TRPC4beta/mu-opioid cells; Short transient receptor potential channel 4 (Mus musculus), Q9QUQ5; Fluo4 calcium fluorescence; stronger effect = higher value; B-score at 10 µM; hit rate 0.49% among 310,000;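 active = B-score above 5 SD of library B-scores, and initial fluorescence ratio not above library mean plus 5 SD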;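 also: positive B-score marks a calcium rise read as TRPC4 activation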
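Assay system: HEK293 stable line with TRPC4beta plus mu-opioid receptor. Times: dye 45 min RT, read 110 s. Measured by: kinetic Fluo4 calcium fluorescence. Measure: B score of integrated ratio. Controls: assay buffer as low control, maximal DAMGO as high control.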
TRPC4 inh: inhibitors of mouse TRPC4 channel, primary screen, Fluo4 calcium, HEK293 TRPC4beta/mu-opioid cells; Short transient receptor potential channel 4 (Mus musculus), Q9QUQ5; DAMGO-evoked Fluo4 calcium flux; stronger effect = lower value; B-score at 10 µM; hit rate 0.39% among 300,000; AID 2247, 2010;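 active = B-score over 3 SD under the library average, no early fluorescence shift, positive overall ratio signal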
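test system = HEK293 cells with stable TRPC4beta plus mu-opioid receptor expression | detection = Fluo4 Ca2+ flux fluorescence | read-out = integrated fluorescence ratio relative to baseline, converted to per-well B score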
TRPC6 activator: mouse TRPC6 channel activators, primary screen, cell-based, HEK293, membrane potential dye; AID 2550, 2010; HEK293-TRPC6 membrane potential dye fluorescence; stronger effect = higher value; Short transient receptor potential channel 6 (Mus musculus), Q61143; B-score at 10 µM; hit rate 0.13% among 310,000;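 active = B-score of the integrated fluorescence ratio above library mean plus 3 SD, and starting fluorescence ratio within library mean plus 5 SD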;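 also: higher score means more depolarization so channel activation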
TRPC4 sel inh 2: second check of whether TRPC6 inhibitors also affect mouse TRPC4; AID 2776; inhibition, % at 10 µM; HEK293 TRPC4/MOR, membrane potential dye fluorescence; channel activated by saturating DAMGO dose; hit rate 42% among 920; shares compounds with TRPC6 inh;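 active = compounds whose fluorescence signal differed from control wells by over 3 SD, either direction, in both duplicate plates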
TRPC4 spec: mouse TRPC4 modulation by TRPC6 hits, confirmation, selectivity assay for TRPC6 inhibitor project, cell-based, HEK293 TRPC4/mu-opioid, membrane potential dye; AID 2777, 2010; shares compounds with TRPC6 inh; membrane potential fluorescence; activity change, negative = inhibition, % at 10 µM; hit rate 61% among 920;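 active = rise or fall in signal beyond 3 SD of buffer-only wells in both replicate plates, either sign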;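 also: integrated kinetic ratio of fluorescence range over baseline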
HEK293 MPD ctr 2-1: nonspecific membrane potential effects, parental HEK293, confirmation, counter-screen for TRPC6 inhibitor project, cell-based, second counter screen; signal change vs control, % at 10 µM; AID 2779, 2010; parental HEK293 membrane potential dye fluorescence; maximal acetylcholine challenge after compound addition; shares compounds with TRPC6 inh; hit rate 31% among 920;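 active = membrane potential signal moving either way by over 3 SD of the maximum-effect control, in both duplicate plates, meaning non-specific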
HEK293 MPD ctr-1: membrane potential modulation in parental HEK293, confirmation, counter-screen for TRPC6 inhibitor project, cell-based. shares compounds with TRPC6 inh. parental HEK293 membrane potential dye fluorescence. membrane potential signal change, % at 10 µM. hit rate 60% among 920. AID 2780, 2010;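 active = membrane potential signal shifting up or down by more than 3 SD of buffer-only wells, on both duplicate plates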
HEK293 MPD ctr-2: parental HEK293 membrane potential modulation, confirmation, counter-screen for TRPC6 modulator project, cell-based; shares compounds with TRPC6 inh; membrane potential dye fluorescence; membrane potential signal change, % at 10 µM; hit rate 51% among 2,400;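 active = membrane potential signal moves up or down beyond 5 SD from buffer-only wells, on both duplicate plates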
HEK293 MPD ctr 2-2: second counter-screen for TRPC6 modulators: effect in parental HEK293 cells. shares compounds with TRPC6 inh. membrane potential dye fluorescence; after compound, maximal acetylcholine stimulation. inhibition, % at 10 µM. hit rate 14% among 2,400. AID 488926;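 active = membrane potential signal drops by more than 5 SD from the mean control signal, in both duplicate plates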;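 also: plate controls were acetylcholine ECmax control wells for no effect and buffer only wells for full effect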
TRPC4 ctr mod: TRPC4 modulation by TRPC6 hit compounds, confirmation, selectivity assay for TRPC6 modulator project, cell-based, HEK293 TRPC4/mu-opioid, membrane potential dye, mouse. shares compounds with TRPC6 inh. membrane potential fluorescence. percent change from control (negative = decrease, positive = increase), % at 10 µM. hit rate 69% among 2,400;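 active = membrane potential signal moved up or down beyond 5 SD of buffer control wells, in both duplicate plates, actives on both sides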;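 also: plate controls were assay buffer wells for no effect and DAMGO maximal-effect wells for full effect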
TRPC4 ctr inh 2: mouse TRPC4 off-target activity of TRPC6 modulators, second screen; shares compounds with TRPC6 inh; HEK293 TRPC4/mu-opioid, membrane potential dye fluorescence; stimulated with maximal-effect DAMGO; inhibition, % at 10 µM; hit rate 55% among 2,400; AID 488928;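 active = drop in membrane potential signal beyond 5 SD of the control wells in both duplicate plates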;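 also: TRPC4 counter screen for TRPC6 hits run under conditions tuned for TRPC6 not TRPC4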
TRPC6 inh conf: mouse TRPC6 channel inhibitors, confirmation, HEK293 cells, membrane potential dye, duplicate; ACh-evoked depolarization; AID 488960, 2010; hit rate 43% among 3,300; inhibition, % at 10 µM; shares compounds with TRPC6 inh;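 active = fluorescence ratio falls more than 5 SD below the full-stimulation control mean, in both duplicate runs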;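 also: integrated fluorescence ratio of peak minus minimum over baseline after agonist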
TRPC6 act conf: mouse TRPC6 channel activators, confirmation, HEK293 cells, membrane potential dye, duplicate; HEK293-TRPC6 membrane potential dye fluorescence, FDSS; hit rate 11% among 2,800; activation, % at 10 µM; shares compounds with TRPC6 inh;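 active = ratio signal rise beyond 5 SD above unstimulated control wells' mean, seen in both duplicate runs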;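 also: plate controls were buffer EC0 wells for no effect and acetylcholine ECmax response for full effect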
Starred values were filed as active, the others as inactive; i = inactive; . = not tested or not shown.

SMILES | TRPC4 potent | TRPC6 inh | TRPC4 act | TRPC4 inh | TRPC6 activator | HEK293 MPD ctr-2 | HEK293 MPD ctr 2-2 | TRPC4 ctr mod | TRPC4 ctr inh 2 | TRPC6 inh conf | TRPC6 act conf | others
CC(=O)c1cccc(Nc2cc(C)nc3c(C)cc(C)cc23)c1 | i | -5.8* | i | -6* | i | -102%* | 76%* | -22%* | 65%* | 56%* | i
Oc1cccc2ccc(Nc3ccccn3)nc12 | i | -9.1* | i | i | i | . | . | . | . | i | i | TRPC4 sel inh 2=i;TRPC4 spec=-15%*;HEK293 MPD ctr 2-1=i;HEK293 MPD ctr-1=-180%*
O=C(C[n+]1cccc2ccccc21)c1ccccc1 | i | i | i | i | i | . | . | . | . | . | .
C/C(Cl)=C/Cn1c(SCCN2CCOCC2)nc2c1c(=O)[nH]c(=O)n2C | i | i | i | i | i | . | . | . | . | . | .
Cc1c(C)n(CCN(C)C)c2ncnc(NCc3ccccc3)c12 | i | i | i | i | i | . | . | . | . | . | .
CCc1ccc(NC(=O)CSc2nnc(CNC(=O)c3ccc(OC)cc3)o2)cc1 | i | i | i | i | i | . | . | . | . | . | .
COc1cc(CNC2CCCCCCC2)cc(Br)c1OCC#N | i | i | i | i | i | . | . | . | . | . | .
Cc1onc(-c2c(F)cccc2Cl)c1C(=O)NC(=S)Nc1c(C)n(C)n(-c2ccccc2)c1=O | i | -9.2* | i | i | i | . | . | . | . | i | i | TRPC4 sel inh 2=i;TRPC4 spec=i;HEK293 MPD ctr 2-1=38%*;HEK293 MPD ctr-1=i
CSc1nc2ccc(NC(=O)CSc3nnc(N)s3)cc2s1 | i | i | i | i | i | . | . | . | . | . | .
CCc1ccc(S(=O)(=O)/N=C2\C=C(Nc3ccc(O)cc3)C(=O)c3ccccc32)cc1 | i | i | i | i | i | . | . | . | . | . | .
Cc1ccccc1NC(=O)CSc1ccncc1 | i | i | i | i | i | . | . | . | . | . | .
CCN(CC)c1ccc(C=C2C(=O)OC3(CCCC3)OC2=O)cc1 | i | i | i | i | 54* | 763%* | i | 116%* | i | i | 295%*
Cc1ccc(S(=O)(=O)N2CCN(C(=O)Cn3nc(C(=O)O)c4ccccc4c3=O)CC2)cc1 | i | i | i | i | i | . | . | . | . | . | .
Nc1c(C(=O)Nc2cccc(F)c2)nnn1-c1ccc2c(c1)OCCO2 | i | i | i | i | i | . | . | . | . | . | .
CSc1nc(SCC(N)=O)c2c3c(sc2n1)CN(C)CC3 | i | -11* | i | i | i | -210%* | 68%* | -38%* | 47%* | i | i
Cc1cc(=O)oc2c(C)c(OCC(=O)NCCCn3ccnc3)ccc12 | i | -6.6* | i | i | i | -192%* | i | -32%* | 30%* | i | i
COc1cccc(C(=O)Nc2cc([N+](=O)[O-])ccc2N2CCN(C)CC2)c1 | i | -11* | i | i | i | -372%* | i | -61%* | 56%* | 50%* | i
Nc1nc(SCn2nnc3ccccc3c2=O)n[nH]1 | i | i | i | i | i | . | . | . | . | . | .
CCCCSc1nc(O)c(Cc2ccccc2)c(=O)[nH]1 | i | i | i | i | i | . | . | . | . | . | .
COc1ccc[nH]c1=O | i | -6* | i | i | i | i | i | i | i | i | i
Cc1ccc(S(=O)(=O)/C(C#N)=C/c2c(N3CCOCC3)nc3c(C)cccn3c2=O)cc1 | i | -5.9* | i | i | i | i | i | -10%* | i | i | i
c1ccc(CNCCC(Cc2ccccc2)c2ccco2)cc1 (stereo not drawn) | i | i | i | i | i | . | . | . | . | . | .
O=C(O)c1nccnc1C(=O)Nc1ccc(S(=O)(=O)N2CCOCC2)cc1 | i | i | i | i | i | . | . | . | . | . | .
COC(=O)c1cn(-c2ccccc2)nc1-c1ccc(OC)cc1 | i | i | i | i | i | . | . | . | . | . | .
CCCCCCc1ccc(N2C[C@H](Cc3ccccc3)[C@@H](CC(=O)NCc3ccc(OC)cc3)C2=O)cc1 | i | i | i | i | i | . | . | . | . | . | .
Cc1c(C)n(Cc2ccccc2)c2ncnc(NCCCN(C)C)c12 | i | -6* | i | i | i | -102%* | i | -20%* | 54%* | 42%* | i
